Substrate in series [1]: CN(C)CCOc1ccc(/C(=C(/CCCl)c2ccccc2)c2ccc(O)cc2)cc1
Briefly: Activity of human SULT1A1 expressed in escherichia coli assessed as enzyme-mediated 4-(4-chloro-1-(4-(2-(dimethylamino)ethoxy)phenyl)-2-phenylbut-1-enyl)phenyl hydrogen sulfate formation after 15 mins by Michaelis-Menten equation in presence of 20 uM PAPS. It is filed as ADME. The method, boiled down:
(§1)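 Purified E. coli-expressed human enzyme (DEAE-Sepharose, ~80% pure; activity per total protein) incubated with 0.1–30 µM 4-OH-TOR, 20 µM PAPS, 50 mM potassium phosphate pH 6.2, 15 min at 37 °C. Reaction started with enzyme, stopped with acetonitrile:acetic acid (96:4). Sulfate quantified by radio-HPLC. Triplicate runs, corrected with a no-substrate control. Low substrate range chosen to limit substrate inhibition.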

Substrate in series [2]: CN(C)CCOc1ccc(/C(=C(/CCCl)c2ccccc2)c2ccc(O)cc2)cc1
Briefly: Activity of human SULT1E1 expressed in escherichia coli assessed as enzyme-mediated 4-(4-chloro-1-(4-(2-(dimethylamino)ethoxy)phenyl)-2-phenylbut-1-enyl)phenyl hydrogen sulfate formation after 15 mins by Michaelis-Menten equation in presence of 20 uM PAPS. It is filed as ADME. The method in brief:
as §1

B1: Sulfotransferase 1A1 (Homo sapiens) (protein)
chain: MELIQDTSRPPLEYVKGVPLIKYFAEALGPLQSFQARPDDLLISTYPKSGTTWVSQILDMIYQGGDLEKCHRAPIFMRVPFLEFKAPGIPSGMETLKDTPAPRLLKTHLPLALLPQTLLDQKVKVVYVARNAKDVAVSYYHFYHMAKVHPEPGTWDSFLEKFMVGEVSYGSWYQHVQEWWELSRTHPVLYLFYEDMKENPKREIQKILEFVGRSLPEETVDFVVQHTSFKEMKKNPMTNYTTVPQEFMDHSISPFMRKGMAGDWKTTFTVAQNERFDADYAEKMAGCSLSFRSEL
A word on the Km: it is the substrate concentration at which the rate is half of its maximum. In general, Vmax refers to the rate approached at saturating substrate. In the case of B1, in series [1], the Km amounted to 2.6 µM and the Vmax is 0.0085 µmol/min.

B2: Sulfotransferase 1E1 (Homo sapiens) (protein)
chain: MNSELDYYEKFEEVHGILMYKDFVKYWDNVEAFQARPDDLVIATYPKSGTTWVSEIVYMIYKEGDVEKCKEDVIFNRIPFLECRKENLMNGVKQLDEMNSPRIVKTHLPPELLPASFWEKDCKIIYLCRNAKDVAVSFYYFFLMVAGHPNPGSFPEFVEKFMQGQVPYGSWYKHVKSWWEKGKSPRVLFLFYEDLKEDIRKEVIKLIHFLERKPSEELVDRIIHHTSFQEMKNNPSTNYTTLPDEIMNQKLSPFMRKGITGDWKNHFTVALNEKFDKHYEQQMKESTLKFRTEI
As for B2, in series [2], the Km turned out to be 6.4 µM and the Vmax came out at 0.0055 µmol/min.

These data come from ChEMBL document CHEMBL3525912, “Sulfation of 4-hydroxy toremifene: individual variability, isoform specificity, and contribution to toremifene pharmacogenomics” (Drug Metab Dispos, 2012).
